Measured values from ChEMBL document CHEMBL1833966, “Synthesis and evaluation of quinazolin-4-ones as hypoxia-inducible factor-1α inhibitors” (Bioorg Med Chem Lett, 2011).
pIC50: −log10 of the molar value. The source made the active and inactive calls. The rule behind the calls is not given here.

Columns and labels:
[1] = molecular target: T1, Hypoxia-inducible factor 1-alpha (Homo sapiens, UniProt Q16665); assay: Inhibition of hypoxia-induced HIF1alpha activation in human ME180 cells by HRE3-Bla-[…] reporter gene assay; assay type: cell-based, ME-180; settings: for IC50: me-180; for pIC50: read-out: IC50
In short: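 HRE-bla ME-180 reporter cells, 2500 per well, given compound by pin transfer (261-fold dilution), then held 17 h at 37 °C under 1% oxygen. LiveBLAzer B/G FRET β-lactamase substrate added, 2.5 h at room temperature; fluorescence read at 405 nm excitation, 460 and 530 nm emission. IC50 is the mean of three independent experiments.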
Target sequence in this assay (Q16665 whole entry): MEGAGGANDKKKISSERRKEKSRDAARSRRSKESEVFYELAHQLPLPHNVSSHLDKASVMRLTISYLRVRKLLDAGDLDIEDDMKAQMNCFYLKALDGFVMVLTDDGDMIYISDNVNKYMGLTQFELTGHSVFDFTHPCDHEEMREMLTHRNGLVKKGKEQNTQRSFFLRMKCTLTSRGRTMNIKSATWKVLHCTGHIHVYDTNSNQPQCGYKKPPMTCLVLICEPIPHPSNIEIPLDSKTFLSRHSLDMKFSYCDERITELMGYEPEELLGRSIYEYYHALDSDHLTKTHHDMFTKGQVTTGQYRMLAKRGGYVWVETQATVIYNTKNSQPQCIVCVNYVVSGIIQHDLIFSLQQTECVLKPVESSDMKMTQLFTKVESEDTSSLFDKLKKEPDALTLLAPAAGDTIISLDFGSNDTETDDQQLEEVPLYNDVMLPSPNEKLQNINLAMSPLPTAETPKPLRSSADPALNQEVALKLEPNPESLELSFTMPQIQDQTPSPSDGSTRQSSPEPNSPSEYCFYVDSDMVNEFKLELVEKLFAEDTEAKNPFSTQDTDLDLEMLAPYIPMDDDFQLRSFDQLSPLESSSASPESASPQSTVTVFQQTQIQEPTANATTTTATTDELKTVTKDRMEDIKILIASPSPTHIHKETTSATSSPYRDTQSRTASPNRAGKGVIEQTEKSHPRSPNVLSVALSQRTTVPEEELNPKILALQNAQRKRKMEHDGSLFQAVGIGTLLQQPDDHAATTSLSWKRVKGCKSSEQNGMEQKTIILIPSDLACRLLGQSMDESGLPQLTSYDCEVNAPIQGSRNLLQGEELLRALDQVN

ME-180 [2] = assay: Inhibition of hypoxia-induced HIF1alpha protein accumulation in human HRE-bla-ME180 cells at 1 uM after 17 hrs by Western blot analysis; assay type: functional, cell-based
In short: (§1)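 HRE-bla ME-180 cells, 1 × 10^6 per well, cultured 6 h, then exposed 17 h to compound in DMSO at 1% oxygen; DMSO under normal atmosphere as negative control. Lysis on ice with protease inhibitor, centrifugation, 25 ug protein on 10% Tris-Glycine SDS-PAGE, PVDF transfer. Blotted with anti-HIF-1α (1:250), β-actin (1:5000) loading control, HRP secondary, luminol detection.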

ME-180 [3] = assay: Inhibition of hypoxia-induced HIF1alpha protein accumulation in human HRE-bla-ME180 cells at 10 uM after 17 hrs by Western blot analysis; assay type: functional, cell-based; in short: as §1
[4] = molecular target: T1, Hypoxia-inducible factor 1-alpha; assay: Ratio of NCGC00056044 IC50 to compound IC50 for hypoxia-induced HIF1alpha activation in human ME180 cells by HRE3-Bla-[…] reporter gene assay; assay type: cell-based; settings: ME-180
Target sequence in this assay (Q16665 whole entry, looked up): as the sequence (Q16665 whole entry) above

IC50 [1] | Structure (SMILES) | pIC50 [1] | further results
Not Active | O=C(c1ccco1)N1CCN(Cc2nc3ccccc3c(=O)n2-c2ccc(F)cc2)CC1 | – | –
Not Active | CCOc1ccccc1-n1c(CN2CCN(C(=O)c3ccco3)CC2)nc2cc(OC)c(OC)cc2c1=O | – | –
– | CCOc1ccccc1-n1c(CN2CCN(C(=O)c3ccco3)CC2)nc2ccccc2c1=O | 6.37 | –
– | CC(C)COc1ccccc1-n1c(CN2CCNCC2)nc2ccccc2c1=O | 5.21 | –
– | COc1ccc(C(F)(F)F)cc1-n1c(CN2CCNCC2)nc2ccccc2c1=O | 6.70 | –
– | CCOC(=O)N1CCN(Cc2nc3ccccc3c(=O)n2-c2ccccc2OCC)CC1 | 5.03 | –
Not Active | O=C(c1ccco1)N1CCN(Cc2nc3ccccc3c(=O)n2-c2ccccc2C(F)(F)F)CC1 | – | –
– | CCOc1ccccc1-n1c(CN2CCOCC2)nc2ccccc2c1=O | 4.56 | inhibition (ME-180 [2]): inactive; inhibition (ME-180 [3]): Active
– | CCOc1ccccc1-n1c(CN2CCNCC2)nc2ccccc2c1=O | 7.05 | inhibition (ME-180 [2]): Active; Ratio IC50 [4]: 5
– | CCOc1ccccc1-n1c(CN2CCCNCC2)nc2ccccc2c1=O | 6.80 | –
– | CCOc1ccccc1-n1c(CN2CCN(C(C)=O)CC2)nc2ccccc2c1=O | 6.33 | –
– | CCOc1ccccc1-n1c(CN2CCN(C)CC2)nc2ccccc2c1=O | 6.09 | –
Not Active | O=C(c1ccco1)N1CCN(Cc2nc3ccccc3c(=O)n2-c2ccccc2F)CC1 | – | –
Not Active | O=C(c1ccco1)N1CCN(Cc2nc3ccccc3c(=O)n2-c2ccccc2)CC1 | – | –
– | CCOc1ccccc1-n1c(CC2CCN(C(=O)c3ccco3)CC2)nc2ccccc2c1=O | 4.56 | –
Not Active | CCOc1ccccc1-n1c(CN2CCN(C(=O)c3ccco3)CC2)nc2cccc(OC)c2c1=O | – | –

IC50 [1] | Structure (SMILES) | pIC50 [1] | further results
– | COc1ccccc1-n1c(CN2CCN(C(=O)c3ccco3)CC2)nc2ccccc2c1=O | 5.48 | –
– | CCOc1ccccc1-n1c(CN2CCN(Cc3ccccc3)CC2)nc2ccccc2c1=O | 4.56 | –
Not Active | O=C(c1ccco1)N1CCN(Cc2nc3ccccc3c(=O)n2-c2ccccc2OCc2ccccc2)CC1 | – | –
– | O=c1c2ccccc2nc(CN2CCNCC2)n1-c1ccccc1OCc1ccccc1 | 4.64 | –
– | CCNc1ccccc1-n1c(CN2CCNCC2)nc2ccccc2c1=O | 5.39 | –
Not Active | O=C(c1ccco1)N1CCN(Cc2nc3ccccc3c(=O)n2-c2ccccc2[N+](=O)[O-])CC1 | – | –
– | CCOc1ccccc1-n1c(CN2CCN(C(=O)c3ccccc3)CC2)nc2ccccc2c1=O | 5.77 | –
Not Active | O=C(c1ccco1)N1CCN(Cc2nc3ccccc3c(=O)n2-c2ccccc2Cl)CC1 | – | –
– | CCSc1ccccc1-n1c(CN2CCNCC2)nc2ccccc2c1=O | 5.46 | –
Not Active | CC(C)(C)c1ccccc1-n1c(CN2CCN(C(=O)c3ccco3)CC2)nc2ccccc2c1=O | – | –
Not Active | CCOc1ccccc1-n1c(CN2CCN(C(=O)c3ccco3)CC2)nc2ccc(I)cc2c1=O | – | –
Not Active | O=C(c1ccco1)N1CCN(Cc2nc3ccccc3c(=O)n2-c2ccccc2Oc2ccccc2)CC1 | – | –
Not Active | Cc1ccccc1-n1c(CN2CCN(C(=O)c3ccco3)CC2)nc2ccccc2c1=O | – | –
– | COc1ccc([N+](=O)[O-])cc1-n1c(CN2CCNCC2)nc2ccccc2c1=O | 5.38 | –
– | CCOc1ccccc1-n1c(CN2CCN(C(=O)c3ccco3)CC2)nc2cccc(C)c2c1=O | 5.92 | –

Structure (SMILES) | IC50 [1] | pIC50 [1] | further results
COc1ccc(-n2c(CN3CCNCC3)nc3ccccc3c2=O)cc1 | Not Active | – | –
CCOc1ccccc1-n1c(CN2CCCCC2)nc2ccccc2c1=O | Not Active | – | –
